Data reported in ChEMBL document CHEMBL1127375, “Nucleic acid related compounds. 84. Synthesis of 6'-(E and Z)-halohomovinyl derivatives of adenosine, inactivation of S-adenosyl-L-homocysteine hydrolase, and correlation of anticancer and antiviral potencies with enzyme inhibition” (J Med Chem, 1994).
Converted amounts (≈) assume the structure as drawn.

How the values were obtained:
E6SM [1] = assay: Tested for the antiviral activity against Vesicular stomatitis virus in human E6SM cells; assay type: functional
In short: (§1)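 Confluent E6SM, HeLa or Vero cultures were inoculated with 100 CCID50 of virus and allowed 1 h adsorption. Residual virus was removed, then cells were incubated with compound at 400, 200, 100 … μg/mL. Virus-induced cytopathicity was scored once complete in untreated infected controls. MIC is the minimum inhibitory concentration.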

Vero [2] = assay: Tested for the antiviral activity against Sindbis virus in simian Vero cells; assay type: functional; details: Chlorocebus sabaeus; in short: as §1
HeLa [3] = assay: Tested for the antiviral activity against polio-1 virus in human HeLa cells; assay type: functional; in short: as §1
MOLT-4 [4] = assay: Tested for in vitro cytostatic activity against human lymphoblast Molt-4 (Clone8); assay type: functional, cell-based
In short: (§2)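 Cells seeded at 5 × 10^5/mL (murine L1210 leukemia, FM3A mammary carcinoma) or 7.5 × 10^5/mL (human Molt-4 clone 8, CEM) and exposed to varying compound concentrations. Incubation at 37 °C in humidified CO2 was 2 days for L1210/FM3A and 3 days for Molt-4/CEM. Viable cells were Coulter-counted; IC50 is the concentration reducing viable cell number by 50%. Means of at least two to three determinations.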

HeLa [5] = assay: Tested for the antiviral activity against Vesicular stomatitis virus in human HeLa cells; assay type: functional; in short: as §1
Vero [6] = assay: Tested for the antiviral activity against Parainfluenza-3 virus in Simian Vero cells; assay type: functional; details: Chlorocebus sabaeus; in short: as §1
E6SM [7] = assay: Tested for the antiviral activity against HSV-1 (KOS) in human E6SM cells; assay type: functional; in short: as §1
L1210 = assay: Tested for in vitro cytostatic activity against murine leukemia L1210; assay type: functional, cell-based; details: Mus musculus; in short: as §2
FM3A = assay: Tested for in vitro cytostatic activity against murine mammary carcinoma (FM3A); assay type: functional, cell-based; details: Mus musculus; in short: as §2
CCRF-CEM = assay: Tested for in vitro cytostatic activity against CEM cells; assay type: functional, cell-based; details: Homo sapiens; in short: as §2
E6SM [8] = assay: Tested for the minimum cytotoxic concentration on E6SM cells; assay type: functional; details: Homo sapiens
In short: (§3)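 Uninfected E6SM, HeLa or Vero cultures were incubated with serial compound concentrations (400, 200, 100 … μg/mL). Cytotoxicity was judged as microscopically detectable alteration of normal cell morphology. The value is the minimum concentration causing this alteration.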

Vero [9] = assay: Tested for the minimum cytotoxic concentration on Vero cells; assay type: functional; details: Chlorocebus sabaeus; in short: as §3
E6SM [10] = assay: Tested for the antiviral activity against Vaccinia virus in human E6SM cells; assay type: functional; in short: as §1
HeLa [11] = assay: Tested for the antiviral activity against Coxsackie B4 virus in human HeLa cells; assay type: functional; in short: as §1
E6SM [12] = assay: Tested for the antiviral activity against HSV-2 in Human E6SM cells; assay type: functional; in short: as §1
Vero [13] = assay: Tested for the antiviral activity against reovirus-1 in simian Vero cells; assay type: functional; details: Chlorocebus sabaeus; in short: as §1
HeLa [14] = assay: Tested for the minimum cytotoxic concentration on HeLa cells; assay type: functional; details: Homo sapiens; in short: as §3
Vero [15] = assay: Tested for the antiviral activity against forest virus in simian Vero cells; assay type: functional; details: Chlorocebus sabaeus; in short: as §1
E6SM [16] = assay: Tested for the minimum cytotoxic concentration against E6SM cells; assay type: functional; details: Homo sapiens; in short: as §3
Vero [17] = assay: Tested for the antiviral activity against Parainfluenza-3 virus in simian Vero cells; assay type: functional; details: Chlorocebus sabaeus; in short: as §1
Vero [18] = assay: Tested for the minimum cytotoxic concentration against Vero cells; assay type: functional; details: Chlorocebus sabaeus; in short: as §3
Adenosylhomocysteinase [19] = target: T1, Adenosylhomocysteinase (Homo sapiens, UniProt P23526)
Target sequence in this assay (P23526 2-432 limits assumed): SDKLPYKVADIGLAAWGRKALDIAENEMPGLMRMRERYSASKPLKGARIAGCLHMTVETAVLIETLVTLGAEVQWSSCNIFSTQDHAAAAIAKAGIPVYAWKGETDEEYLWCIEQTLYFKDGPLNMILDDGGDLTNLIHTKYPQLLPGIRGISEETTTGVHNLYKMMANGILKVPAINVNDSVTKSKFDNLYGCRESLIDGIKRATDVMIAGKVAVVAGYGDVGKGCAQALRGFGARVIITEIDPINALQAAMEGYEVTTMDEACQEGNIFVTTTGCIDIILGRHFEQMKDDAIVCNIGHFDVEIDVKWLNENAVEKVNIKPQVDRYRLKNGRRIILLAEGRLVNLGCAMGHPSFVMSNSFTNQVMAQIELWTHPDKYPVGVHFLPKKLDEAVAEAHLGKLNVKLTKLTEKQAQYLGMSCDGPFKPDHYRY

[20] = Tested ratio of kinact to that of Ki
In short: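 Purified recombinant human placental AdoHcy hydrolase (10 nM) preincubated with various inhibitor concentrations for various times at 37 °C, pH 7.2, in 50 mM potassium phosphate with 1 mM EDTA. Residual activity was measured in the synthetic direction by adding Ado and homocysteine for 5 min. The reaction was stopped with perchloric acid and AdoHcy quantified by C-18 HPLC at 258 nm. Ki and kinact were derived from 1/Kapp = 1/kinact + Ki/kinact[I].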

HeLa [21] = assay: Tested for the minimum cytotoxic concentration against HeLa cells; assay type: functional; details: Homo sapiens; in short: as §3
E6SM [22] = assay: Tested for the antiviral activity against HSV-2 in human E6SM cells; assay type: functional; in short: as §1
Adenosylhomocysteinase [23] = target: T1, Adenosylhomocysteinase; assay: Tested for kinetic constant for the inhibition of recombinant human placental S-Adenosyl-L-homocysteine Hydrolase
Target sequence in this assay (P23526 whole entry): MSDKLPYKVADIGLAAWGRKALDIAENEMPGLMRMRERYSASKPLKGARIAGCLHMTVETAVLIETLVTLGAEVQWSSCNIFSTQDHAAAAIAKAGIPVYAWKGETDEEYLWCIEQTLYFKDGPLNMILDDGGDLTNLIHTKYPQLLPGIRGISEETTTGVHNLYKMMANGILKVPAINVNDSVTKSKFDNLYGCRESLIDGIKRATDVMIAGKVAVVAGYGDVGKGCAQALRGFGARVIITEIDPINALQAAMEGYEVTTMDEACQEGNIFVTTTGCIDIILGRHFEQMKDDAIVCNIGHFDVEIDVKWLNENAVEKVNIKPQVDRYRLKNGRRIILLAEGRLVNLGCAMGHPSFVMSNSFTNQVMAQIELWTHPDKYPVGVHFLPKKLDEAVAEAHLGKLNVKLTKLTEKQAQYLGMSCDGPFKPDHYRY

HeLa [24] = assay: Tested for the antiviral activity against Coxsackie B4 virus in Human HeLa cells; assay type: functional; in short: as §1
MOLT-4 [25] = assay: Tested for in vitro cytostatic activity against Human lymphoblast Molt-4 (Clone8); assay type: functional, cell-based; in short: as §2

Row | SMILES | MIC (E6SM [1]) | MIC (Vero [2]) | MIC (HeLa [3]) | IC50 (MOLT-4 [4]) | MIC (HeLa [5]) | MIC (E6SM [7]) | IC50 (L1210) | IC50 (FM3A) | IC50 (CCRF-CEM) | MIC (E6SM [10]) | MIC (HeLa [11]) | MIC (Vero [13]) | MIC (Vero [15]) | MCC (E6SM [16]) | MIC (Vero [17]) | MCC (Vero [18]) | K inact (Adenosylhomocysteinase [19]) | Ratio [20] | MCC (HeLa [21]) | MIC (E6SM [22]) | also measured
1 | Cc1ccc(S(=O)(=O)/C=C/[C@H]2OC(n3cnc4c(N)ncnc43)[C@H](O)[C@@H]2O)cc1 (some centres undefined) | > 100 µg/mL | > 400 µg/mL | > 400 µg/mL | 32 µM | > 400 µg/mL | 20 µg/mL (≈ 47.9 µM) | 54 µM | 208 µM | 20 µM | 20 µg/mL (≈ 47.9 µM) | > 400 µg/mL | > 400 µg/mL | > 400 µg/mL | – | – | – | – | – | – | – | MIC (Vero [6]): > 400 µg/mL; MCC (E6SM [8]): 200 µg/mL; MCC (Vero [9]): > 400 µg/mL; MIC (E6SM [12]): 20 µg/mL (≈ 47.9 µM); MCC (HeLa [14]): > 400 µg/mL
2 | Nc1ncnc2c1ncn2C1O[C@H](/C=C/I)[C@@H](O)[C@H]1O (some centres undefined) | 2 µg/mL (≈ 5.14 µM) | > 200 µg/mL | – | 18 µM | 7 µg/mL (≈ 18 µM) | > 100 µg/mL | 15 µM | 15 µM | 26 µM | 7 µg/mL (≈ 18 µM) | > 100 µg/mL | > 200 µg/mL | > 200 µg/mL | ≥ 200 µg/mL | > 200 µg/mL | ≥ 200 µg/mL | 0.058 min⁻¹ | 0.6 | 200 µg/mL | > 100 µg/mL | Ki (Adenosylhomocysteinase [23]): 0.096 µM
3 | Nc1ncnc2c1ncn2[C@@H]1O[C@H](/C=C\Cl)[C@@H](O)[C@H]1O | 20 µg/mL (≈ 67.2 µM) | 20 µg/mL (≈ 67.2 µM) | – | 117 µM | 70 µg/mL (≈ 235 µM) | 70 µg/mL (≈ 235 µM) | 143 µM | 164 µM | 86 µM | 20 µg/mL (≈ 67.2 µM) | > 100 µg/mL | 70 µg/mL (≈ 235 µM) | 70 µg/mL (≈ 235 µM) | ≥ 200 µg/mL | > 100 µg/mL | ≥ 100 µg/mL | – | – | ≥ 200 µg/mL | > 100 µg/mL | –
4 | C=C(Br)[C@H]1OC(n2cnc3c(N)ncnc32)[C@H](O)[C@@H]1O (some centres undefined) | – | – | – | – | – | – | 25 µM | 47 µM | 13 µM | – | – | – | – | – | – | – | – | – | – | – | –
5 | Nc1ncnc2c1ncn2[C@@H]1O[C@H](/C=C\I)[C@@H](O)[C@H]1O | 7 µg/mL (≈ 18 µM) | > 200 µg/mL | – | 21 µM | 7 µg/mL (≈ 18 µM) | > 200 µg/mL | 43 µM | 43 µM | 32 µM | 20 µg/mL (≈ 51.4 µM) | > 200 µg/mL | 100 µg/mL (≈ 257 µM) | > 200 µg/mL | > 200 µg/mL | > 200 µg/mL | > 200 µg/mL | – | – | > 200 µg/mL | > 200 µg/mL | –
6 | Nc1ncnc2c1ncn2C1O[C@H](/C=C/F)[C@@H](O)[C@H]1O (some centres undefined) | 100 µg/mL (≈ 356 µM) | 200 µg/mL (≈ 711 µM) | 150 µg/mL (≈ 533 µM) | 266 µM | > 100 µg/mL | > 200 µg/mL | 301 µM | 287 µM | 147 µM | 70 µg/mL (≈ 249 µM) | – | 70 µg/mL (≈ 249 µM) | – | > 200 µg/mL | 150 µg/mL (≈ 533 µM) | > 200 µg/mL | 0.01 min⁻¹ | 0.008 | > 200 µg/mL | 150 µg/mL (≈ 533 µM) | MIC (HeLa [24]): > 100 µg/mL; Ki (Adenosylhomocysteinase [23]): 1.3 µM
7 | Nc1ncnc2c1ncn2[C@@H]1O[C@H](/C=C/Cl)[C@@H](O)[C@H]1O | 70 µg/mL (≈ 235 µM) | > 100 µg/mL | > 200 µg/mL | 80 µM | > 200 µg/mL | > 200 µg/mL | 139 µM | 160 µM | 99 µM | 70 µg/mL (≈ 235 µM) | > 200 µg/mL | > 100 µg/mL | > 100 µg/mL | 400 µg/mL | > 200 µg/mL | ≥ 200 µg/mL | 0.014 min⁻¹ | 0.13 | ≥ 200 µg/mL | > 200 µg/mL | Ki (Adenosylhomocysteinase [23]): 0.11 µM
8 | Nc1ncnc2c1ncn2[C@@H]1O[C@H](/C=C/Br)[C@@H](O)[C@H]1O | 7 µg/mL (≈ 20.5 µM) | > 100 µg/mL | – | – | 7 µg/mL (≈ 20.5 µM) | 150 µg/mL (≈ 438 µM) | 42 µM | 60 µM | 56 µM | 20 µg/mL (≈ 58.5 µM) | > 100 µg/mL | > 100 µg/mL | > 100 µg/mL | ≥ 200 µg/mL | > 200 µg/mL | ≥ 200 µg/mL | 0.028 min⁻¹ | 0.21 | ≥ 200 µg/mL | – | IC50 (MOLT-4 [25]): 56 µM; MIC (E6SM [12]): > 100 µg/mL; Ki (Adenosylhomocysteinase [23]): 0.134 µM
9 | Nc1ncnc2c1ncn2[C@@H]1O[C@H](/C=C\Br)[C@@H](O)[C@H]1O | 150 µg/mL (≈ 438 µM) | 20 µg/mL (≈ 58.5 µM) | > 200 µg/mL | 93 µM | 150 µg/mL (≈ 438 µM) | 70 µg/mL (≈ 205 µM) | 104 µM | 134 µM | 65 µM | 150 µg/mL (≈ 438 µM) | > 200 µg/mL | > 100 µg/mL | 150 µg/mL (≈ 438 µM) | > 200 µg/mL | 150 µg/mL (≈ 438 µM) | ≥ 200 µg/mL | – | – | > 200 µg/mL | > 200 µg/mL | –
